Only some compounds are listed: those with a hit (about 4.8% of all), similar ones and a draw of the others.
CHOP UPR activ = activators of apoptotic CHOP UPR arm, primary screen, cell-based, CHO-CHOP luciferase reporter, luminescence, uHTS; UPR activation; percent of tunicamycin response over DMSO baseline; activation, % at 10 µM; 0.34% of 330,000 active;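 active = at 10 µM dose, activation of 40% or more, normalized to positive control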;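 also: 100% = tunicamycin at 10 µg/mL and 0% = DMSO alone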
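Assay system: CHO-CHOP cells, stable luciferase reporter of PERK-eIF2a-CHOP signalling / Buffer or medium: F12 plus 10% serum / Compound dosing: one dose, 10 µM in 0.5% DMSO / Times: 6 h compound treatment, 37 °C / Technique: luciferase luminescence / Read-out: % reporter activation, DMSO baseline versus tunicamycin full activation / Benchmarks: tunicamycin and DMSO controls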
XBP1 UPR activ = activators of adaptive XBP1 UPR arm, primary screen, cell-based, CHO-XBP1 luciferase reporter, luminescence, uHTS; activation, % at 20 µM; IRE1-XBP1 UPR activation; percent of tunicamycin response, DMSO as zero; 0.33% of 330,000 active;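 active = versus positive control, 20 µM dose yields 30% or more activation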;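 also: 100% = tunicamycin at 10 µg/mL and 0% = DMSO only wells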
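Material – CHO cell line with stable XBP1 luciferase reporter · Buffer or medium – F12 plus 10% FBS · Compound – single point, 20 µM final compound, 1% DMSO · Schedule – 16-18 h cell attachment at 37 °C, then 6 h compound exposure · Signal – Steady-Glo luminescence read · Benchmarks – high control tunicamycin 10 µg/mL final, low control DMSO vehicle only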
Beta cell apopt = inhibitors of cytokine-induced beta cell apoptosis, primary screen, luminescence | protection from apoptosis, % (no concentration beside the values) | 0.8% of 300,000 active | INS-1E cytokine-induced death, ATP luminescence, 48 h; percent of positive-control rescue, neutral wells zero;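 active = Every replicate reaches about 75%, or at least half do and their mean reaches it too, limit read from the data; inconclusive = At least half of replicates reach the limit but their mean does not; inactive = Under half of replicates reach the limit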;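 also: 0% = cytokine-treated negative control wells and 100% = positive control rescue; higher means more ATP so stronger rescue from cytokine killing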
CSC inhib = cancer stem cell viability inhibitors, primary screen, luminescence; cancer stem cell-like cells viability; inhibition, % at 7.5 µM; 1.1% of 300,000 active; AID 2717, 2010; in the data active = inhibition above about 75%; inconclusive = no clear call, values can overlap the other calls; tested in HMLE shEcad cells
Mdm2-MdmX inh = inhibitors of human Mdm2-MdmX association, primary screen, cell-based, luminescence, split luciferase, SaOS-2, uHTS. Protein Mdm4 (Homo sapiens) + E3 ubiquitin-protein ligase Mdm2 (Homo sapiens), …. SaOS-2 split-luciferase Mdm2/MdmX complementation. inhibition, % at 8 µM. 3% of 330,000 active;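 active = inhibition of at least 50% at 8 µM in the primary screen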
Target sequence (O15151 whole entry, looked up): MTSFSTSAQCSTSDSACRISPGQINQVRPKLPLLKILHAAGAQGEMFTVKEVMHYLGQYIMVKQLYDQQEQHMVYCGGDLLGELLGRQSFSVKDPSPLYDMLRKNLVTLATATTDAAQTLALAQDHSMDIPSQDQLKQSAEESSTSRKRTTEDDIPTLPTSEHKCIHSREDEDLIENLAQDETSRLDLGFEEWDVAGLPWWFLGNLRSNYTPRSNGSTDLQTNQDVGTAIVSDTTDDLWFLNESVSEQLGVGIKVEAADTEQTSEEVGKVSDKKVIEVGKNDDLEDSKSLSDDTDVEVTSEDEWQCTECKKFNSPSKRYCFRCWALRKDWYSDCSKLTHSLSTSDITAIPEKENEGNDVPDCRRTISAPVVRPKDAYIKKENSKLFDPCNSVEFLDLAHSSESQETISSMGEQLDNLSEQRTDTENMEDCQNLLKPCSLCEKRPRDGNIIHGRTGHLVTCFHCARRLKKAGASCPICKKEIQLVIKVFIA
Target sequence (Q00987 whole entry, looked up): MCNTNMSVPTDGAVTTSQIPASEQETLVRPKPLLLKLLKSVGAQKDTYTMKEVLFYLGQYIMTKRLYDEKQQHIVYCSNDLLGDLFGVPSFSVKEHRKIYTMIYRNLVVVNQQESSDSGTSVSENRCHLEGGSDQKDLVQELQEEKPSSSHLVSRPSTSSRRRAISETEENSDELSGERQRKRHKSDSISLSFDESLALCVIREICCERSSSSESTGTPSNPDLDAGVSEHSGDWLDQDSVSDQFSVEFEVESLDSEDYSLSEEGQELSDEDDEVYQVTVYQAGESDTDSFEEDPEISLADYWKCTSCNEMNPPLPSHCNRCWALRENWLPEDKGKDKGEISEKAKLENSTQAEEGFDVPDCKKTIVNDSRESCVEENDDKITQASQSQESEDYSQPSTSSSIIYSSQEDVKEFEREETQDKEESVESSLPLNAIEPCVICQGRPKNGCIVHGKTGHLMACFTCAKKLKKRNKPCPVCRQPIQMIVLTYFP
SKKanGAS inh = S. pyogenes SKKanGAS growth inhibitors in kanamycin, primary screen, streptokinase expression inhibitor project, SKKanGAS strain, BacTiter-Glo luminescence; inhibition, % at 7.5 µM; 1.3% of 300,000 active; AID 1662, 2009; 6 h;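 active = mean replicate score, as percent of positive control median, at least 50; inconclusive = mean below 50 but one replicate at or above 50; inactive = mean and every replicate below 50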;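 also: strain carries kanamycin resistance gene driven by streptokinase promoter and grows in 40 µg/ml kanamycin; loss of luminescence reflects streptokinase promoter inhibition or plain growth inhibition; 0% = median of DMSO wells and 100% = positive control at its reference dose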
* marks the source's active call; other numbers are inactive results; ? = inconclusive; · = not tested or not shown.

SMILES	CHOP UPR activ	XBP1 UPR activ	Beta cell apopt	CSC inhib	Mdm2-MdmX inh	SKKanGAS inh
COc1ccc(-c2nc3cnccn3c2NCc2ccccc2)cc1SC1CCCCC1	0	-2	10	43	20	55*
Cc1ccc(-c2csc3nc[nH]c(=S)c23)cc1C	3	1	20	-1	49	93*
COC(=O)c1ccc(NC(=O)c2cccnc2)cc1	2	-3	110*	-16	-10	-3
O=C(Cc1cccs1)Nc1cccc(-c2nc3cc4ccccc4cc3[nH]2)c1	·	·	30	99*	·	72*
CC1Oc2cc3oc4c(O)c5c(cc4c(=O)c3c(O)c2C1(C)C)C=CC(C)(C)O5 (stereo not given)	6	8	2	-7	18	70*
COc1ccc2nc(-n3c(C)ccc3C)sc2c1	3	0	2	-1	20	54*
Clc1cccc(Cl)c1CSc1nnc(/C=C/c2ccccc2)o1	4	-2	8	19	43	54*
CCC(=O)c1ccc(OC(=O)C2CCN(C3=NS(=O)(=O)c4ccccc43)CC2)cc1	-1	0	-5	-8	16	·
O=C(c1ccco1)N1CCN(C(=O)c2cn(-c3ccccc3)nc2-c2ccccc2)CC1	3	-1	2	-17	-20	·
Cc1ccc(NCC(=O)N/N=C/c2cccc(Oc3ccccc3)c2)cc1	2	-3	-10	-9	4	27
Cc1nn(-c2ccccc2)c(Cl)c1C1C(C#N)=C(N)Oc2c1c(C)nn2-c1ccccc1 (stereo not given)	-2	-1	·	5	-1	-3
Cc1onc(-c2ccccc2)c1C(=O)NNC(=O)c1ccccc1Br	0	-1	-5	-2	-35	·
O=C1CC(N(CCc2ccccc2)C(=S)Nc2ccccc2)C(=O)N1c1ccccc1 (stereo not given)	5	-1	4	79*	30	21
N=C1S/C(=C\c2cn[nH]c2-c2ccc(F)cc2)C(=O)N1c1ccccc1F	6	-1	-26	73	-28	60*
C=CC1=C(C(=O)O)N2C(=O)C(NC(=O)Cc3ccccc3)C2SC1 (stereo not given)	-1	8	-9	-10	20	95*
CCCC(NC(=O)CCc1c(C)c2cc3c4c(oc3c(C)c2oc1=O)CCCC4)C(=O)O (stereo not given)	-2	-2	-5	-6	-10	17
CCOC(=O)c1cnn(-c2nc3c(C)cccc3s2)c1C(F)(F)F	-4	-6	2	7	2	88*
COc1cccc(C(=O)NCCN2CCOCC2)c1	0	-4	-5	-5	12	-3
O=C1COc2ccc(N3C(=O)C=CC3=O)cc2N1	-1	-5	1	89*	19	-1
CC(C)(C)c1ccc(C(=O)Nc2ccc(Cl)cc2)cc1	5	-1	5	7	-60	-1
Cc1noc(C)c1S(=O)(=O)Nc1ccccc1Oc1ccccc1	1	2	-3	-2	15	6
CN(/N=C/c1cc(Cl)cc(Cl)c1O)C(=S)NC(C)(C)C	0	-1	15	100*	8	28
Cc1ccc(CSCC(=O)N(C)CC(=O)Nc2ccc(Cl)c(Cl)c2)cc1	1	-5	·	-2	29	-9
CN(CC(=O)Nc1ccc(F)c(F)c1)S(=O)(=O)c1cccc2cccnc12	2	-5	2	-7	3	2
Cc1onc(-c2ccccc2Cl)c1C(=O)NCc1cccnc1	0	2	-4	6	-23	-2
SMILES	CHOP UPR activ	XBP1 UPR activ	Beta cell apopt	CSC inhib	Mdm2-MdmX inh	SKKanGAS inh
C=CCNC(=O)C1CC(=O)N(c2ccc(OCC(=O)Nc3cccc(OC)c3)cc2)C1 (stereo not given)	0	-1	4	-3	3	4
Nc1c(C(=O)NCc2ccccc2)c2nc3ccccc3nc2n1CCCN1CCOCC1	2	0	7	31	17	8
Cn1nc(C(C)(C)C)cc1C(=O)NCc1cc(F)cc2c1OCOC2	6	-2	102*	-12	25	-8
CC1(C)CCC[C@]2(C)[C@H]3Cc4cc(O)ccc4O[C@]3(C)CC[C@@H]12	1	6	10	130*	23	·
CCc1ccc(S(=O)(=O)NCc2csc(C)n2)cc1	0	-4	-3	-6	25	-6
O=c1[nH]c(C(Cl)(Cl)Cl)nc2ccc3ccccc3c12	-2	1	3	·	-15	7
CCCOc1cccc(-c2cc(C(=O)N/N=C/c3cccnc3)c3ccccc3n2)c1	3	-1	5	-10	26	·
O=C(NC1CCCC1)C(c1ccccn1)N(Cc1ccc(F)cc1)C(=O)c1csnn1 (stereo not given)	-1	1	-8	-18	-16	-3
Cc1cccc(/C(N)=N/OC(=O)CCCc2ccccc2)c1	-2	-1	·	·	-13	8
O=C(CBr)Nc1c2c(nn1-c1ccccc1)CSC2	0	-4	0	-11	18	-2
O=c1c2c3nc4ccccc4nc3n(-c3ccc4c(c3)OCCO4)c2ncn1C1CCCC1	77*	10	14	·	40	·
Cc1cc(NC(=O)COC(=O)c2cc(S(=O)(=O)N(C)C)ccc2Cl)no1	1	0	-7	9	-13	·
COc1cc(/C=N/Nc2ncnc3sc4c(c23)CCC4)ccc1O	·	·	·	·	·	70*
Cc1ccccc1Nc1nc(-c2cccnc2)nc2ccccc12	0	5	19	-2	24	6
CCOc1c(OC(C)=O)ccc(/C=C/c2ccc3cccc(OC(C)=O)c3n2)c1[N+](=O)[O-]	5	4	8	-6	-45	85*
O=C(CSc1cccc[n+]1[O-])Nc1ccccc1Oc1ccccc1	108*	15	7	-2	16	7
Nc1nc(-c2ccccc2)c(N=Nc2cccc3ccccc23)s1	-1	0	16	56	26	57*
COc1ccccc1/C=C1\S/C(=N/NC(=O)c2cccc(Br)c2)NC1=O	0	0	16	114*	50	81*
CCCCN(CCCC)S(=O)(=O)c1ccc(C(=O)Nc2nnc(CSC)o2)cc1	7	-3	23	22	33	106*

Compound activity (PubChem BioAssay)
